Reference: ChEMBL document CHEMBL1122504, “Heterocyclic Quinones. 4. A new highly cytotoxic drug: 6,7-bis(1-aziridinyl)-5,8-quinazolinedione” (1983)

Experiments:
P388 [1] = experiment: Number of survivors of P388 lymphocytic leukemia cell line on day 5/ number of treated mice at a dose of 9 ip injection of 2.5 mg/kg on Q01Dx09 treatment schedule; 10/10; assay type: functional, Mus musculus; conditions: route intraperitoneal
Salmonella typhimurium [2] = experiment: Mutagenesis test was performed at 10 uM concentration in Salmonella Typhimurium TA 98; assay type: functional, Salmonella enterica subsp. enterica serovar Typhimurium
Summary of the method: (§1)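 Salmonella typhimurium his auxotrophs TA98 and TA100 were tested by liquid suspension without metabolic activation. Overnight Oxoid nutrient broth cultures were subcultured, grown 2 h, then exposed to drug for 5 h. Cells were washed, resuspended to A650 2.50, and plated in top agar (0.6% agar, 0.6% NaCl). His+ revertants per plate were counted after 48 h at 37 °C; values are means of three assays.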

P388 [3] = experiment: MST of treated animal over control when administered at a dose of 2.5 mg/kg intraperitoneally on Q01Dx09 treatment schedule; assay type: functional, Mus musculus; conditions: route intraperitoneal
Summary of the method: (§2)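 P388 leukaemia: DBA/2 mice inoculated with 10^6 cells on day 0; treatment began day 1 at the stated route and schedule. Drug was dissolved in 0.15 M NaCl saline. The read-out was median survival time (MST, days), with toxicity taken as survivors on day 5. T/C% = treated MST/control MST × 100; ≥125% is considered significant.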

Salmonella typhimurium [4] = experiment: Mutagenesis test was performed at 40 uM concentration in Salmonella Typhimurium TA 98; assay type: functional, Salmonella enterica subsp. enterica serovar Typhimurium; summary of the method: as §1
L1210 [5] = experiment: MST of treated animal over control when administered at a dose of 10 mg/kg intraperitoneally on Q01Dx02 treatment schedule in L1210 cell lines; assay type: functional, Mus musculus; conditions: route intraperitoneal
Summary of the method: (§3)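 L1210 leukaemia: DBA/2 mice inoculated ip with 10^5 cells on day 0, with ip drug in 0.15 M NaCl saline on the stated schedule. The read-out was median survival time in days, with toxicity taken as survivors on day 5. T/C% = treated MST/control MST × 100; >125% is considered significant.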

L1210 [6] = experiment: Median survival time of L1210 cell line after a dose of 10 mg/kg administered intraperitoneally on Q01Dx05 treatment schedule; assay type: functional, Mus musculus; conditions: route intraperitoneal; summary of the method: as §3
P388 [7] = experiment: Number of survivors of P388 lymphocytic leukemia cell line on day 5/ number of treated mice at a dose of 7po injection of 15 mg/kg on Q01Dx07 treatment schedule; 10/10; assay type: functional, Mus musculus
P388 [8] = experiment: Number of survivors of P388 lymphocytic leukemia cell line on day 5/ number of treated mice at a dose of 1 i.v. injection of 5 mg/kg on Q01Dx01 treatment schedule; 10/10; assay type: functional, Mus musculus; conditions: route intravenous
L1210 [9] = experiment: MST of treated animal over control when administered at a dose of 10 mg/kg intraperitoneally on Q01Dx05 treatment schedule in L1210 cell lines; assay type: functional, Mus musculus; conditions: route intraperitoneal; summary of the method: as §3
P388 [10] = experiment: Number of survivors of P388 lymphocytic leukemia cell line on day 5/ number of treated mice at a dose of 1 i.p. injection of 10 mg/kg on Q01Dx01 treatment schedule; 10/10; assay type: functional, Mus musculus; conditions: route intraperitoneal
L1210 [11] = experiment: Median survival time of L1210 cell line after a dose of 5 mg/kg administered intraperitoneally on Q01Dx09 treatment schedule; assay type: functional, Mus musculus; conditions: route intraperitoneal; summary of the method: as §3
P388 [12] = experiment: Number of survivors of P388 lymphocytic leukemia cell line on day 5/ number of treated mice at a dose of 9 ip injection of 5 mg/kg on Q01Dx09 treatment schedule; 10/10; assay type: functional, Mus musculus; conditions: route intraperitoneal
Sarcoma-180 [13] = experiment: Median survival time of sarcoma 180 cell line after a dose of 10 mg/kg administered intraperitoneally on Q01Dx01 treatment schedule; assay type: functional, Mus musculus; conditions: route intraperitoneal
Summary of the method: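 Sarcoma 180 was inoculated ip in Swiss mice (10^6 cells, day 0), and drug was given ip in 0.15 M NaCl saline. Median survival time was recorded in days; antitumor activity was expressed as treated MST over control MST ×100, significant above 125%.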

L1210 [14] = experiment: Number of survivors of L1210 cell line on day 5/ number of treated mice at a dose of 5ip injection of 10 mg/kg on Q01Dx05 treatment schedule; 10/10; assay type: functional, Mus musculus
Sarcoma-180 [15] = experiment: MST of treated animal over control when administered at a dose of 10 mg/kg intraperitoneally on Q01Dx01 treatment schedule in sarcoma 180 cell lines; assay type: functional, Mus musculus; conditions: route intraperitoneal
Summary of the method: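 Sarcoma 180: Swiss mice inoculated ip with 10^6 cells on day 0, with single ip injection of drug in 0.15 M NaCl saline. Median survival time was recorded in days, with toxicity taken as survivors on day 5. T/C% = treated MST/control MST × 100; >125% is considered significant.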

L1210 [16] = experiment: Number of survivors of L1210 cell line on day 5/ number of treated mice at a dose of 1 i.p. injection of 10 mg/kg on Q01Dx01 treatment schedule; 10/10; assay type: functional, Mus musculus; conditions: route intraperitoneal
P388 [17] = experiment: Median survival time of P388 lymphocytic leukemia cell line after a dose of 10 mg/kg administered intraperitoneally on Q01Dx05 treatment schedule; assay type: functional, Mus musculus; conditions: route intraperitoneal; summary of the method: as §2
P388 [18] = experiment: Median survival time of P388 lymphocytic leukemia cell line after a dose of 15 mg/kg administered perorally on Q01Dx07 treatment schedule; assay type: functional, Mus musculus; conditions: route oral; summary of the method: as §2
B16 [19] = experiment: MST of treated animal over control when administered at a dose of 10 mg/kg intraperitoneally on Q01Dx01 treatment schedule in B16 melanocarcinoma cell lines; assay type: functional, Mus musculus; conditions: route intraperitoneal
Summary of the method: (§4)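 B16 melanocarcinoma: C57Bl/6 mice implanted sc with cell suspension on day 0; single ip dose in 0.15 M NaCl saline given on day 1. Median survival time was recorded in days, with toxicity taken as survivors on day 5. T/C% = treated MST/control MST × 100; >125% is considered significant.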

B16 [20] = experiment: Median survival time of […] melanocarcinoma cell line after a dose of 2.5 mg/kg administered intraperitoneally on Q01Dx01 treatment schedule; assay type: functional, Mus musculus; conditions: route intraperitoneal; summary of the method: as §4
P388 [21] = experiment: MST of treated animal over control when administered at a dose of 20 mg/kg intraperitoneally on Q01Dx01 treatment schedule; assay type: functional, Mus musculus; conditions: route intraperitoneal; summary of the method: as §2
P388 [22] = experiment: Median survival time of P388 lymphocytic leukemia cell line after a dose of 10 mg/kg administered perorally on Q01Dx07 treatment schedule; assay type: functional, Mus musculus; conditions: route oral; summary of the method: as §2
B16 [23] = experiment: MST of treated animal over control when administered at a dose of 2.5 mg/kg intraperitoneally on Q01Dx01 treatment schedule in B16 melanocarcinoma cell lines; assay type: functional, Mus musculus; conditions: route intraperitoneal; summary of the method: as §4
L1210 [24] = experiment: MST of treated animal over control when administered at a dose of 10 mg/kg intraperitoneally on Q01Dx01 treatment schedule in L1210 cell lines; assay type: functional, Mus musculus; conditions: route intraperitoneal; summary of the method: as §3
Salmonella typhimurium [25] = experiment: Mutagenesis test was performed at 60 uM concentration in Salmonella Typhimurium TA 98; assay type: functional, Salmonella enterica subsp. enterica serovar Typhimurium; summary of the method: as §1
P388 [26] = experiment: MST of treated animal over control when administered at a dose of 5 mg/kg intravenously on Q01Dx01 treatment schedule; assay type: functional, Mus musculus; conditions: route intravenous; summary of the method: as §2
L1210 [27] = experiment: Number of survivors of L1210 cell line on day 5/ number of treated mice at a dose of 9ip injection of 5 mg/kg on Q01Dx09 treatment schedule; 10/10; assay type: functional, Mus musculus
Salmonella typhimurium [28] = experiment: Mutagenesis test was performed at 4 uM concentration in Salmonella Typhimurium TA 98; assay type: functional, Salmonella enterica subsp. enterica serovar Typhimurium; summary of the method: as §1
Salmonella typhimurium [29] = experiment: Mutagenesis test was performed at 20 uM concentration in Salmonella Typhimurium TA 98; assay type: functional, Salmonella enterica subsp. enterica serovar Typhimurium; summary of the method: as §1
B16 [30] = experiment: Number of survivors of B16 melanocarcinoma cell line on day 5/ number of treated mice at a dose of 1 ip injection of 2.5 mg/kg on Q01Dx01 treatment schedule; 10/10; assay type: functional, Mus musculus; conditions: route intraperitoneal

O=C1C(N2CC2)=C(N2CC2)C(=O)c2ncncc21
Toxicity Survivors (P388 [1]): 10
Revertants/plate (Salmonella typhimurium [2]): 89
T/C (P388 [3]): 128%
Revertants/plate (Salmonella typhimurium [4]): 334
T/C (L1210 [5]): 104%
MST (L1210 [6]): 9.1 days
Toxicity Survivors (P388 [7]): 10
Toxicity Survivors (P388 [8]): 10
T/C (L1210 [9]): 69%
Toxicity Survivors (P388 [10]): 10
MST (L1210 [11]): 9.1 days
Toxicity Survivors (P388 [12]): 10
MST (Sarcoma-180 [13]): 18.3 days
Toxicity Survivors (L1210 [14]): 10
T/C (Sarcoma-180 [15]): 109%
Toxicity Survivors (L1210 [16]): 10
MST (P388 [17]): 10.4 days
MST (P388 [18]): 7.6 days
T/C (B16 [19]): 91%
MST (B16 [20]): 15.7 days
T/C (P388 [21]): 134%
MST (P388 [22]): 7.6 days
T/C (B16 [23]): 121%
T/C (L1210 [24]): 114%
Revertants/plate (Salmonella typhimurium [25]): 1080
T/C (P388 [26]): 103%
Toxicity Survivors (L1210 [27]): 10
Revertants/plate (Salmonella typhimurium [28]): 81
Revertants/plate (Salmonella typhimurium [29]): 98
Toxicity Survivors (B16 [30]): 10
